Bioassay records (PubChem)
Tn7 DDE FP – inhibitors of Tn7 peptide binding to human fibrin DD(E) | hit rate 0.13% among 370,000 | inhibition, % at 8.3 µM | FP displacement of FITC-Tn7 peptide from fibrin DD(E); 0% = median of compound wells per plate;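 active = inhibition above the mean of compounds falling within the control limits plus 3 SD of them, cut at about 14% in these data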;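 note: 0% = plate median of compound wells and 100% = 10 µM Aha-Tn7 peptide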
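Assay system: human fibrin DD(E). Input: DD(E) 2 µM final. Medium: Tris buffer with calcium and detergent, pH 7.8. Compound dosing: single point at 8.3 µM. Timing: 10 min plus 3 h, room temperature. Technique: fluorescence polarization of the labelled Tn7 tracer. Read-out: percent inhibition. Replicates: singlicate testing.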
RTF Ca sens act – increases calcium sensitivity of human cardiac regulated thin filaments | P19429+P45379 | IANBD-labeled TnC RTF fluorescence at EC20 calcium; 0% EC20 calcium, 100% full calcium | activation, % at 7.2 µM | hit rate 0.24% among 340,000;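 active = activation above the mean over all tested compounds plus 3 SD, cut at about 30% in these data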;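 note: rise in fluorescence read as greater calcium sensitivity of cardiac thin filaments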
DDE Tn6 FP inh – DD(E)-Tn6 binding inhibition, primary FP screen; P02675; Fibrin DD(E) TRITC-Tn6 fluorescence polarization displacement; inhibition, % at 8.3 µM; hit rate 0.21% among 370,000; AID 720509;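 active = inhibition above a per-campaign cutoff: mean of compounds within control limits plus 3 SD, cut at about 15% in these data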;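 note: 0% = median of all compound wells on the plate and 100% = blocking peptide control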
Keap1 Nrf2 FP – disrupts human Keap1 binding to Nrf2 peptide; Q14145; Keap1 Kelch-Nrf2 peptide fluorescence polarization, 1536-well; inhibition, % at 9.4 µM; hit rate 0.15% among 340,000; AID 504523; in the data active = inhibition above about 12%;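 note: human Keap1 Kelch domain with fluorescein labeled Nrf2 9mer peptide probe; 0% = neutral control wells and 100% = peptide positive control; higher means more block of Keap1 binding to Nrf2 peptide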
Target sequence (Q14145 whole entry, looked up, the tested form may be a part): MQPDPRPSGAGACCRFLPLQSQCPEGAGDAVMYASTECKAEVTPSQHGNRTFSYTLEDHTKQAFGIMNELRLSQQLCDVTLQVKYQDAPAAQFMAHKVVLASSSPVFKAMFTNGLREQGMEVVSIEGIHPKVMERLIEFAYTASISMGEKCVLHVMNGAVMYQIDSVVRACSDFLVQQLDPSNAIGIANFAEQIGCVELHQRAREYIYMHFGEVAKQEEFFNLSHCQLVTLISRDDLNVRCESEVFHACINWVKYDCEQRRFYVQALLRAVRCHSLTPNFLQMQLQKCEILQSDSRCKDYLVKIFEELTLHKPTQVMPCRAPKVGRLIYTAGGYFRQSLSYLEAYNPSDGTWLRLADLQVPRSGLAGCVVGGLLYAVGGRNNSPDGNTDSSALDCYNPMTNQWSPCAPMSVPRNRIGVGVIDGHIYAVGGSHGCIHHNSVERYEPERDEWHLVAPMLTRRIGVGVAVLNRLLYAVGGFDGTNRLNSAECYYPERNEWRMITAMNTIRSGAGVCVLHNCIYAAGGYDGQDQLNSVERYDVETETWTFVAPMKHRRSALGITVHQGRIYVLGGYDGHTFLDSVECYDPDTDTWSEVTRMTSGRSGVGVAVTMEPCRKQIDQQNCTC
LANA DNA inh – blocks KSHV LANA C-terminal domain binding to DNA. MBP-C-LANA/FAM-LBS DNA binding, fluorescence polarization. inhibition, % at 9 µM. hit rate 0.078% among 340,000;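 active = highest replicate inhibition at or above 60% at 9 µM, even if other replicates fall short; inactive = all replicates below 60% inhibition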;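 note: 0% = neutral control wells and 100% = 4 µM acridine orange control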
RTF Ca sens inh – cardiac RTF calcium desensitization; inhibition, % at 7.15 µM; hit rate 0.12% among 340,000; AID 493244; P19429+P45379; IANBD-labeled cardiac RTF, Ca2+ fluorescence;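 active = inhibition above the mean inhibition of all tested compounds plus 3 SD, cut at about 17% in these data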;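 note: assay run at fixed EC70 calcium of 1.6 mM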
RTF inh confirm – confirmation of inhibitors of cardiac thin filament calcium sensitivity. shares compounds with RTF Ca sens inh. reconstituted cardiac thin filaments, calcium sensitivity fluorescence. inhibition, % at 7.15 µM. hit rate 8% among 360. AID 504635; in the data active = inhibition above about 18%
An asterisk follows results filed as active; i = inactive; . = no result given; + = active, no number. An excerpt weighted towards active compounds, which were near 0.73% of everything screened.

SMILES	Tn7 DDE FP	RTF Ca sens act	DDE Tn6 FP inh	Keap1 Nrf2 FP	LANA DNA inh	RTF Ca sens inh	others
CC(C)(C)c1ccc(S(=O)(=O)N2CCC(C(=O)NCC3COCCO3)CC2)cc1 (centres undefined)	-1.9	.	-1.6	.	.	.
O=C(N/N=C/c1ccc(F)cc1)c1cc(-c2ccco2)nc2ccccc12	-1.3	-15.6	-2.8	1.5	-0.1	18.5*	RTF inh confirm=2.7
O=C1/C(=C/c2cccs2)COc2ccccc21	0.3	-7.1	6.6	2.1	-2.0	18.1*	RTF inh confirm=-3.0
Cc1ccnc(N/C=C(\C#N)c2nc(-c3cccc(Br)c3)cs2)c1	0.0	95.4*	-0.5	-5.4	0.7	-156.4
O=[N+]([O-])c1ccc(CN2CCOCCOCCN(Cc3ccc([N+](=O)[O-])cc3Cl)CCOCC2)c(Cl)c1	-2.2	.	-1.7	.	.	.
Cc1cc(C(=O)NNc2cc(Cl)ccc2Cl)no1	2.1	2.5	1.1	-6.3	0.6	2.3
COc1cccc(/C=N/Nc2nc3ccccc3n3cnnc23)c1O	-21.0	-14.7	-7.7	-1.6	1.2	22.8*	RTF inh confirm=39.9*
CCOC(=O)C1CCN(C(=O)C(Cc2ccc3c(c2)OCO3)NC(C)=O)CC1 (centres undefined)	1.0	.	-1.0	.	.	.
CS(=O)(=O)c1ccc(Cl)c(NC(=O)COC(=O)c2cccc(C#N)c2)c1	-6.8	-2.3	-8.3	-1.2	0.1	-9.3
COc1cc(CC(=O)O)ccc1O	2.9	-1.1	-1.4	2.1	0.1	17.6*	RTF inh confirm=-3.5
CC(=O)NC1CCCCN(C)C1=O (centres undefined)	6.0	.	1.2	.	.	.
COc1ccc(-c2csc(NC(=O)CSc3nc(C)cs3)n2)cc1	1.9	-0.2	-2.7	0.6	5.5	4.6
COc1ccc2cc(C(=O)N/N=C/c3sc4ccccc4c3O)ccc2c1	-44.3	109.2*	-10.3	-20.3	-8.3	-134.8
CCOC(=O)C1=C(CSc2nc3c(cc2C#N)CN(C)CC3)OC(N)=C(C#N)C1c1ccc(Cl)cc1 (centres undefined)	4.2	4.6	9.1	-5.9	3.1	-12.7
O=[N+]([O-])c1ccc(CSc2nnc(-c3cccc(Cl)c3)n2Cc2ccco2)cc1	-1.5	.	4.3	.	.	.
CC(/C=C/c1ccc(N(C)C)cc1)=N/N=C1/NC(=O)CC(C(=O)Nc2ccc(Cl)cc2)S1 (centres undefined)	-2.4	32.3*	2.9	0.8	1.4	-4.6
CCOC(=O)[C@@]12CCCC=C1N(CCc1ccc(Cl)cc1)C(=O)[C@H]2CC(=O)NCc1cccc2ccccc12	-4.9	.	-2.5	.	.	.
Cc1ccc(NC(=O)c2cccc(S(=O)(=O)Nc3c(C)n(C)n(-c4ccccc4)c3=O)c2)cc1C	2.1	.	0.5	.	.	.
CCOC(=O)c1cc(C#N)c(SCC(=O)c2cc(C#N)c(SC)nc2C)[nH]c1=O	-4.1	57.9*	7.4	8.5	30.9	-72.5
O=c1c(O)c(-c2cccs2)oc2ccc(Cl)cc12	-9.4	36.1*	-2.8	-0.5	-0.1	-84.6
Nc1ccc2ccc(O)cc2c1	-3.6	-5.1	-16.2	2.5	2.8	3.6
C[C@@H]1CN([C@H](C)CO)C(=O)c2cc(NC(=O)Nc3ccc(C(F)(F)F)cc3)ccc2O[C@H]1CN(C)S(=O)(=O)c1ccc(Cl)cc1	0.0	1.7	43.6*	-6.5	-3.6	4.2
O=C(NCc1ccco1)OC1CCC12CCC(c1ccccc1)CC2 (centres undefined)	-5.7	.	-3.0	.	.	.
CCCCOc1ccc(C(=O)NC2CCCCN(Cc3ccc(Cl)cc3)C2=O)cc1 (centres undefined)	-4.2	.	-5.3	.	.	.
COc1ccc(CCN(Cc2ccccn2)C(=S)Nc2cccc(SC)c2)cc1OC	-8.3	-4.3	6.2	2.5	0.7	20.4*	RTF inh confirm=-1.3
SMILES	Tn7 DDE FP	RTF Ca sens act	DDE Tn6 FP inh	Keap1 Nrf2 FP	LANA DNA inh	RTF Ca sens inh	others
CC[C@@H](C(=O)[C@@H](C)[C@@H](O)[C@H](C)[C@@H]1O[C@@H]([C@@H](CC)C(=O)O)CC[C@@H]1C)[C@H]1O[C@]2(C=C[C@@H](O)[C@]3(CC[C@@](C)([C@H]4CC[C@](O)(CC)[C@H](C)O4)O3)O2)[C@H](C)C[C@@H]1C	1.4	1.7	-2.2	1.7	-2.1	20.3*	RTF inh confirm=-2.1
Nc1ccc2cc3[nH]c4cc(N)ccc4c3nc2c1	-9.0	+	-11.4	161.3*	164.5*	i
COc1ccc(C(=O)Nc2ccc(C)cc2C(=O)c2ccccc2)c(OC)c1	-8.3	7.8	-1.3	1.0	0.9	17.2*	RTF inh confirm=-2.2
CC(COc1ccc(/C=C/c2ccccc2)cc1)[N+](C)(C)C (centres undefined)	-7.8	5.4	-6.2	-3.9	-2.6	20.8*	RTF inh confirm=-7.1
O=C(NCc1nnnn1-c1ccc(Cl)cc1)C1CC(=O)N(c2ccc(F)cc2)C1 (centres undefined)	2.3	.	-9.6	.	.	.
COC(=O)N/N=C(\C)c1ccc(OC(F)F)cc1OC(F)F	-2.5	0.8	7.9	4.7	-0.2	17.4*	RTF inh confirm=-6.5
CCc1ccc(CCNC(=O)OCCCN2CCC3(CCC(C)CC3)C2=O)cc1 (centres undefined)	4.5	.	-4.1	.	.	.
Cn1c2c(c(=O)n(C)c1=O)C(C(F)(F)F)(C(F)(F)F)N=C(c1ccccc1Cl)N2	-0.9	8.6	3.6	-0.3	-0.3	-14.5
C=CCN(CC#CC(=C)C)CC1CC1	0.5	.	0.1	.	.	.
NC(=O)CSc1oc(-c2ccco2)nc1S(=O)(=O)c1ccc(F)cc1	.	-3.3	.	2.1	1.6	18.0*	RTF inh confirm=-1.7
COC(=O)C1CN(C2CCCC2)CCS(=O)(=O)N1Cc1ccc(OC)cc1 (centres undefined)	5.1	.	2.2	.	.	.
Cc1ccc(NC(=S)NCc2ccc(S(N)(=O)=O)cc2)c(C)c1	-2.1	-0.3	1.0	-5.0	-0.5	-17.4
C[C@@H]1CN([C@@H](C)CO)C(=O)CCCn2cc(nn2)CO[C@H]1CN(C)C(=O)Nc1ccc(F)cc1	-0.2	.	3.2	.	.	.
O=C(Nc1ccc(N=Nc2ccccc2)c(NC(=O)C2CCCO2)c1)C1CCCO1 (centres undefined)	6.5	-6.2	-4.9	-0.9	-0.6	20.5*	RTF inh confirm=-1.0
COc1ccccc1-n1c(SCC(=O)Nc2ccc(C)cc2)nc(O)cc1=O	-3.3	-0.9	-7.6	-0.3	0.6	18.1*	RTF inh confirm=-1.9
O=C(Nc1ccccc1OC(F)F)c1ccc(-n2cncn2)c([N+](=O)[O-])c1	-6.8	5.0	-1.2	-4.5	0.6	86.7*	RTF inh confirm=-5.2
O=C(O)COc1ccc(/C=N/NC(=O)c2ccc(-c3csc(Nc4ccc(Cl)cc4)n3)cc2)cc1	7.4	-22.0	-2.4	-2.9	-0.4	34.3*	RTF inh confirm=18.4*
Cn1cc(C=O)c2cc(F)ccc21	-0.8	4.2	3.0	-4.0	-0.1	-16.6
Oc1ccc(-c2nc(-c3ccc(F)cc3)c(-c3ccncc3)[nH]2)cc1	3.9	1.6	-11.1	-1.1	-0.8	20.4*	RTF inh confirm=0.8
Fc1ccc(Cn2ccc3ccc(-c4ccc5ccn(Cc6ccc(F)cc6F)c5c4)cc32)c(F)c1	3.0	.	-6.3	.	.	.
COc1ccc(/C=C/C(=O)NC(=S)Nc2ccc(C(=O)O)cc2)cc1	-6.1	32.6*	-6.0	-4.0	0.4	57.6*	RTF inh confirm=-4.0
